Test system: MS2 coat protein
Test: apparent Kd, MS2 coat protein; higher = weaker binding; RNA-MaP array; FMN 200 µM where present
Procedure, shortened: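 SNAP-549-labelled MS2 coat protein, doubled from 0.7 or 1.5 nM to 3 µM, was titrated over designs transcribed by stalled E. coli RNA polymerase on Illumina sequencing-chip clusters. Titrations were run without and then with constant ligand in 100 mM Tris-HCl pH 7.5, 80 mM KCl, 4 mM MgCl2, BSA, DTT, yeast tRNA and Tween-20. The apparent Kd is the median of filtered per-cluster fits to green signal normalised to red-channel RNA signal and control-cluster median Fmax.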

[1] = designed as: ON switch for flavin mononucleotide, no ligand
[2] = ligand present: flavin mononucleotide, designed as: ON switch for flavin mononucleotide
[3] = designed as: OFF switch for flavin mononucleotide, no ligand
[4] = ligand present: flavin mononucleotide, designed as: OFF switch for flavin mononucleotide

| Sequence | apparent Kd [1] [nM] | apparent Kd [2] [nM] | apparent Kd [3] [nM] | apparent Kd [4] [nM] |
| --- | --- | --- | --- | --- |
| AGUUUCUCCGCAGGAUAUGUGCUCUUUAUCACAUGAGGAUCACCCAUGUCAGCCUACACGGCGAGACAGAAGGGUGGUGAUGCC | 88.6 | 81.2 |  |  |
| GUCCACAUGAGGAUCACCCAUGUGAGAAGGUUGGUUUUGUUGAGGUAGUGGUUUGCCUUGGUGGUAGAGGAUAUUGAUGGGUUA |  |  | 7.7 | 7.33 |
| CACCGUUAACUAGGAUAUAGUACAUGAGGAUCACCCAUGUAAUAAAUGAGAAUUUCGGAUGUAUGCUAGAAGGAGUAAAUCGGC |  |  | 62.8 | 64.4 |
| ACUGACAUGAGGAUCACCCAUGUCUUGAAUAGGUCAAAUUCACAGGAUAUGCGCUCGGCCAAGGCGCAGAAGGGUGAUGCAAUG | 57.9 | 11.1 |  |  |
| AUGCUUUAUGUAGGAUAUGCAUACUGUUAGUAUGCAGAAGGACAUGAGGAUCACCCAUGUAUAUUAUUAUUACAUAUCAUACAU |  |  | 26 | 311 |
| GGAUAGGACAGAGGAUAUACCGAUAGGAGAUACUAUCGACUAGUCCUCACAUGAGGAUCACCCAUGUAGAAGGCUGUCCUAUCG |  |  | 23.3 | 234 |
| GAGUUUAAGUUUGUCACUUAGAGAGAGGAUAUGGAAAACUUGACAUGAGGAUCACCCAUGUAUAAUCAGAAGGCUCGAGUACGA | 12.1 | 7.33 |  |  |
| GUACAGUAGUGAGGAUAUACGAGAUCGAUAGAUCGGCGAUCCAAUUAUACAUGAGGAUCACCCAUGUAGAAGGCACUUCUGUAC |  |  | 8.37 | 66.9 |
| UGUGCUGAAGGAUAUGCGUAAUGGCCGUGAGGCCUAGAUCUACAUGAGGAUCACCCAUGUAGAAGGUCAGUACU |  |  | 17.4 | 18.9 |
| AGAUGGUAUAUAGGAUAUCAUGUGCAAACAUGAGGAUCACCCAUGUAGAGACGUCAGUUUAAUAAUGAGAAGGAUAUACCAUCU | 31.9 | 14.4 |  |  |
| UUUAUGAAGCUUCGUCAAUACAGUUAGGAUAUGAGAGACAUGAGGAUCACCCAUGUGCAUGUUGAUUAGAAGGAACAAUUAUCU |  |  | 15.6 | 14.6 |
| AAGGGACAUGAGGAUCACCCAUGUGAGGAUAUAUAAAUGUACCCGAUGGGAGUACACAAUAGAAGGCGCGGCUA |  |  | 40.7 | 32.8 |
| AAGAAGUCAGGAUAUCGUUAAUUUAGUUGUUUGUAUUAGUUCGAGAAGGGACAUGAGGAUCACCCAUGUAAGAA |  |  | 35.2 | 42.7 |
| CGCAUGCGUAGUAUUAGUUGCUGACAGGAUAUGACAUGAGGAUCACCCAUGUGAAAUAAGAAGAGUCAGAAGGGUCACGAUGCG |  |  | 16.8 | 9.58 |
| CAGCAAUGUAAGAAGGCUGCUCCGAUUAGGAGCAGAGGAUAUUACAUGAGGAUCACCCAUGUAUAAAAUAAUAGCUGAAAUAAU |  |  | 6.37 | 7.69 |
| UGUGGGAGUCAGAAGGAGUAUUCUACAUGAGGAUCACCCAUGUCUGGUGCUAGGAUAUGGGUCUGGGCGGACUAAGGUCUCGUA | 444 | 243 |  |  |
| GUAUGAUUAAGAGGAUAUAUACAACAUGAGGAUCACCCAUGUACCCGUGUAGUAGAAGGUUUGUUUUUAUAUAAUAAUAUAAUU | 26.6 | 19.1 |  |  |
| CACAUGUGAGGAUAUGUACGAGGCCCGGACGGGUCUCGCAGGCAGAAGGCACAUGAGGAUCACCCAUGUGACCG |  |  | 23.9 | 66.7 |
| UUGCGGUAGGAGAAGGACAGAGGCGGAAACACAAACAUGAGGAUCACCCAUGUAGGAUAUCCUACCUAACGCGGACUCCUCCAG |  |  | 6.3 | 8.88 |
| AAAUAGUUAGGAUAUACAUGAGGAUCACCCAUGUGGACUGAUGGCGAUUGAUUCAGUGGUAGAAGGGACUCAAA |  |  | 37.4 | 56.4 |
| AUAAUUUAAGUGAGGAUAUACCUAUGGAAACAUAGGUAGAAGGCACAUGAGGAUCACCCAUGUUUUUACACAAA |  |  | 17.8 | 37.9 |

| Sequence | apparent Kd [1] [nM] | apparent Kd [2] [nM] | apparent Kd [3] [nM] | apparent Kd [4] [nM] |
| --- | --- | --- | --- | --- |
| ACAUGAGGAUGAGGAUAUUCAUACAUGAGGAUAGAAGAAGGCAUACAUGAGGAUCACCCAUGUAUACACAUGAGGAUCGCCCAU |  |  | 37.1 | 47.3 |
| GUGUACAGAGGAUAUAUAUGAGCUAGGAAACUAGCAACCUCACAUGAGGAUCACCCAUGUAGAAGGCUGUACAC |  |  | 103 | 346 |
| CUCAUGUGAGGAUAUCAGUAGUAAAAAAAUAAAAUUACUACUGAGAAGGCACAUGAGGAUCACCCAUGUGCCAA |  |  | 16.1 | 28.6 |
| GUGGUCAGACAUGAGGAUCACCCAUGUGGAAUAAAUAAGGGUUAGGAUAUGCAAUAUAGGAUAUAGCAGAAGGGAUGGUUGGUG | 128 | 173 |  |  |
| CAAAUUAGCGAGAAGGAGCGCCCGUAGGUACAUGAGGAUCACCCAUGUCCUUUGUGCUCUACGCGCUAGGAUAUCGAUAAACAG |  |  | 12.8 | 99.4 |
| CGGGUAUAUCGAGGAUAUAAGUCUAGGACAUGAGGAUCACCCAUGUAUGUCUUAGAAGGCGAUAUACCCAGCCUGUUACAGGCA | 31 | 6.37 |  |  |
| AACAGUAUAGGAUAUACAUGAGGAUCACCCAUGUGAGAAUUACGUGGCGUACCACGAAGUAGAAGGAUACUGGA |  |  | 38.6 | 168 |
| AAAAAACAUGAGGAUCACCCAUGUGAGGAUAUCGAGAAGAAGAAGAAGAAGAAGAGAACGAGAAGGCACAAAAA |  |  | 47.4 | 51.5 |
| ACACAUGAGGAUCACCCAUGUAGUAAUAGCUUCCGGACCUCACAGGAUAUAUGCAAGUUCGUUGCGUAGAAGGGUGAACUCUAA | 89 | 92.5 |  |  |
| GCACUUGCGUAGAAGGUACUAUAUAAUACACUGUAAGGAUAUACAUACAUGAGGAUCACCCAUGUAAAUGGAAUUUGCAAGUGC | 6.62 | 6.49 |  |  |
| AUAAAACAUGAGGAUCACCCAUGUAGAAAUAUGGGAGGAUAUACAAAGACGAAAGUCAAAGUAGAAGGCCUAAAAG | 127 | 33.5 |  |  |
| UACAUGAGGAUCACCCAUGUUUUGUCGUGUAUGGUAUUUAUCUAGGAUAUCAAUUUAGUUAAUUAUGAGAAGGAGAAUAUUAAU |  |  | 39.1 | 39 |
| CCGAUGAGAGUCGGGCUACAUGAGGAUCACCCAUGUGCUUCACAGGAUAUGGUACGUAGUGAGUUCCAGAAGGGUGAUUAAUCU | 316 | 48.7 |  |  |
| UUCAAGUUGCGAGGAUAUCGUGUUAACAUGAGGAUCACCCAUGUAAAGGUUUAUUAAUUAAUCUUCGAGAAGGCGCUUAAUGUA | 29.3 | 19.5 |  |  |
| AAUUGACACGUAGGAUAUCGAUCUAAAUUAACUCGAGAAGGACGCACAUGAGGAUCACCCAUGUUUAAUGGAGUAGACAUGUUG |  |  | 314 | 508 |
| ACUAUACGAGGAUAUACUGACGGGCCUCAGGCGUCCAUCAGACAUGAGGAUCACCCAUGUAGAAGGCGUAUACU |  |  | 85.5 | 196 |
| UUUUGUUUACAAGGAUAUCAAUUAUUUAUACUUCCUACAUGAGGAUCACCCAUGUUUUUAUAUUUUGAGAAGGUGUAAUGUCGG | 40.4 | 39 |  |  |
| GCGUAACAUGAGGAUCACCCAUGUACCCGAGAAUUCGGGUGUAGAAGGGUGACCGGUCGUUUGGCACAGGAUAUACACGCUGUG | 37.1 | 11.5 |  |  |
| GGGUGUGAAGGAUAUACAUGAGGAUCACCCAUGUGAGAGGAGAAUGUUGAGGAGGUUGGUAGAAGGUCAGGAGG |  |  | 93.8 | 67.6 |
| ACGAAGAUACAGAAGGGUAAAGUAGUUAAUUAUAAGUAGGAAAUGCUCUACAGGAUAUGUUAGACAUGAGGAUCACCCAUGUAC | 30.7 | 13.1 |  |  |

From the EternaBench riboswitch data
